# The full list was thinned out, with hits kept by preference.
# ROMK mod: ROMK potassium channel modulators, primary screen, cell-based, thallium flux, MLSMR library. actives 2% (n = 130,000). Tet-inducible ROMK, thallium flux fluorescence; actives lie on both sides. ATP-sensitive inward rectifier potassium channel 1 (Homo sapiens), P48048. B-score at 10 µM;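 active = signal ratio slope over the read window, or its plate-corrected B-score, at least 3 SD from the plate mean, either direction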;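 also: B-score of the F/F0 ratio slope over 7 to 12 s after thallium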
# Target sequence (P48048 whole entry, looked up): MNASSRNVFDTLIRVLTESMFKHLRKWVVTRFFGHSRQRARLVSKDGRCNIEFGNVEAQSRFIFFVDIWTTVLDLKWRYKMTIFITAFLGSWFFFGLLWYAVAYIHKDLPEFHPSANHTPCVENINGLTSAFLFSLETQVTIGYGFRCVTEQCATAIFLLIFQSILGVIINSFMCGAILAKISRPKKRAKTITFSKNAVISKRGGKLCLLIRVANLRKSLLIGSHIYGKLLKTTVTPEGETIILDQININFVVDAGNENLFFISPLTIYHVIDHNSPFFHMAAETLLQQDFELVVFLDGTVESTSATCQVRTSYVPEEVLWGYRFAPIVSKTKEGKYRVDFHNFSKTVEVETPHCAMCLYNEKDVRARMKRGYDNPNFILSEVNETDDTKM
# Biofilm kill mix: clotrimazole potentiators killing C. albicans biofilm, primary screen, 4-compound mixtures. C. albicans biofilm persisters + clotrimazole, fluorescence viability; primary screen in compound mixtures of four per well. inhibition, % at 7.6 µM. actives 0.02% (n = 120,000). AID 1242, 2008;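 active = inhibition above 30.3% in the primary screen of four-compound pools, then above 30% when the compound was retested; inconclusive = passed the primary limit but could not be retested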;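 also: compounds exposed to preformed 24 h biofilms for 48 h; 0% = untreated biofilm control and 100% = clotrimazole plus chlorhexidine kill blank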
#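 Test system: C. albicans biofilms. Buffer or medium: RPMI/MOPS medium, pH 7.0. Timing: 48 h compound exposure at 37 °C. Technique: Alamar Blue fluorescence. Evaluation: percent inhibition of biofilm viability.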
# ROMK retest: ROMK channel modulator hit retest, confirmation, cell-based, thallium flux, duplicate, resupplied hits. AID 1917, 2009. actives 54% (n = 3,000). fluorescence ratio; active compounds read low. normalized thallium flux (F/F0 slope) at 10 µM. shares compounds with ROMK mod;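 active = Flux at 10 µM at least 3 SD below or above vehicle control mean in one or both replicates; inconclusive = no clear call, values can overlap the other calls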
# An asterisk follows results filed as active; ? = inconclusive; / = no result shown.
SMILES,ROMK mod,Biofilm kill mix,ROMK retest
COc1cc(C)nc(NC(=O)COc2ccc(Cl)cc2C)n1,/,/,?
C#CCOCCOCCOCCNc1nc(N2CCN(C(=O)Cn3cc(CC(C)O)nn3)CC2)nc(N2CCN(C(=O)[C@H](C)n3cc(CCCN=C(N)N)nn3)CC2)n1 (some centres not stated),2.5,16,/
O=C(O)C1Cc2[nH]cnc2C(c2ccccc2O)N1 (configuration not stated),-0.18,13,/
O=C1CSC(c2ccccc2Cl)N1 (configuration not stated),3.5*,10,0.089
COc1ccc(C2NCCc3c2[nH]c2ccccc32)cc1COc1ccc(F)cc1 (configuration not stated),-1.6,19,/
CC(=O)n1cc(N(C(=O)CCl)c2ccccc2)c2ccccc21,-2.8*,7,?
CCOC(=O)C1=C(c2ccccc2)NC(=O)NC1c1ccc(OC)c(OC)c1 (configuration not stated),0.1,10,/
Cc1c(Nc2cc(N3CCOCC3)c3nonc3c2[N+](=O)[O-])c(=O)n(-c2ccccc2)n1C,0.69,-3,/
CCn1c(SCC(=O)Nc2nc3ccc(OC)cc3s2)nc2c1c(=O)n(C)c(=O)n2C,/,/,?
COc1cc(/C=C2\SC(=S)N(NS(=O)(=O)c3ccccc3)C2=O)ccc1O,/,20,0.041*
COc1ccc(C(=O)Nc2ccccc2C(=O)NC(Cc2c[nH]c3ccccc23)C(=O)O)cc1 (configuration not stated),-0.41,2,/
CC(=O)c1ccc(NC(=O)CSc2ccsc2[N+](=O)[O-])cc1,-0.073,20,/
O=C(NN1C(=O)c2ccccc2NC1c1ccc([N+](=O)[O-])o1)c1ccc([N+](=O)[O-])cc1 (configuration not stated),-0.29,13,/
NS(=O)(=O)c1ccc(CNC(=S)NC2CC2)cc1,-2,10,/
CN1CCN(S(=O)(=O)c2ccc(NC(=S)NC(=O)C(C)(C)C)cc2)CC1,-0.37,2,/
COc1ccccc1-c1ccc(=O)n(CC(=O)NC2CCc3ccccc32)n1 (configuration not stated),-1.5,22,/
Cc1nn(C(C)C(=O)NCc2ccco2)c(C)c1[N+](=O)[O-] (configuration not stated),/,14,0.071
C/C(=N\NC(=S)Nc1c(C)cccc1C)c1ccc(O)cc1,/,19,0.078
COc1ccc(C(CNC(=O)c2cc(F)c(F)c(F)c2F)N2CCOCC2)cc1 (configuration not stated),0.52,17,/
Cc1cc(F)ccc1NCC(=O)Nc1ccccc1Br,/,17,/
CCCCCN(C(=O)CN1CCC(Cc2ccccc2)CC1)c1c(N)n(CCCC)c(=O)[nH]c1=O,-3.2*,22,0.061*
O=C(NCc1nnc2c3ccccc3c(-c3ccccc3)nn12)c1ccc(Cl)cc1,/,17,0.073
CCOc1ccccc1NC(=S)Nc1ccc(S(N)(=O)=O)cc1,0.49,20,/
CCn1c2ccc(OC)cc2c2nc3ccccc3nc21,-0.047,3,/
Cc1nc(C(=O)N(C)C)nn1-c1ccc([N+](=O)[O-])cc1,0.11,12,/
SMILES,ROMK mod,Biofilm kill mix,ROMK retest
CCOc1ccc(/C=C2\SC(=S)N(CCC(=O)O)C2=O)cc1,/,15,/
COC(=O)c1ccc(C(C(=O)NCc2ccccc2)N(Cc2ccco2)C(=O)c2cnccn2)cc1 (configuration not stated),-0.11,/,/
CCOCCCNC(=O)C(NC(=O)Cc1cccs1)c1ccc(Cl)cc1 (configuration not stated),-0.78,2,/
Cc1ccc(NC(=O)CN(C)Cc2nc3c(Br)cc(Br)cc3c(=O)[nH]2)cc1,0.0023,11,/
CCOC(=O)N1CCN(C(=O)c2noc(C(C)C)c2[N+](=O)[O-])CC1,1.9,12,0.079
O=C(Cc1ncc(C(F)(F)F)cc1Cl)NCCc1ccccn1,-0.32,7,/
c1ccc(CN2CCN(c3nc(-c4ccccn4)nc4ccccc34)CC2)cc1,-1.1,/,/
O=C(O)c1cccc2c1C(=O)c1ccccc1C2=O,-2.4*,10,0.087
O=C(CS(=O)(=O)Cc1ccccc1)N1CCN(c2cccc(C(F)(F)F)c2)CC1,-3.2*,/,?
O=C(O)c1cc(N2C(=O)C3CC=CCC3C2=O)ccc1NCc1cccnc1 (configuration not stated),2.6*,/,0.088
O=C(N/N=C/c1cn(-c2cccs2)nc1-c1ccccc1)c1ccccc1Cl,-0.56,11,/
C=CCSC1=N/C(=C\c2ccc(C(=O)O)cc2)C(=O)S1,-0.53,9,/
CCn1c(Oc2ccc(F)cc2)nc2c1c(=O)n(C)c(=O)n2C,-0.66,0,/
Cc1cc2oc(=O)cc(Cn3ccnc3)c2cc1C,-6.3*,/,0.077
COc1cc(OC)cc(C(=O)N2CCC(C(=O)Nc3ccc4c(c3)OCCO4)CC2)c1,0.3,19,/
CCOc1ccc(C(=O)c2cc([N+](=O)[O-])ccc2N2CCOCC2)cc1,6.7*,9,0.086
CCCNC(=O)Nc1cc(S(=O)(=O)CC)ccc1O,1.6,15,/
COc1ccc(N2CCN(C(=O)c3cc(N4C(=O)C5C6CCC(C6)C5C4=O)ccc3Cl)CC2)cc1 (configuration not stated),-2.3,13,/
O=C(CCCCCNC(=O)c1ccccc1Br)N=Nc1c(O)[nH]c2ccccc12,0.63,14,/
C(#Cc1ccccc1)C[N+]1(CC#Cc2cccc3ccccc23)CCCC1,-4.5*,15,0.049*
Nc1nc(SCn2nnc3ccccc3c2=O)n[nH]1,0.94,20,/
COc1cccc(NC(=S)N2CCN(c3ccccn3)CC2)c1,0.27,4,/
O=C(CCCN1C(=O)C2CCCCN2C1=O)N1CCN(c2ccc([N+](=O)[O-])cc2)CC1 (configuration not stated),0.17,/,/
O=C(O)CCN1C(=O)/C(=C\c2cccc(OCC(=O)Nc3ccc(Cl)cc3)c2)SC1=S,/,20,0.053*
CCOC(=O)Nc1nc(-c2ccccc2)c(C(=O)c2ccccc2)s1,3.6*,/,0.082
SMILES,ROMK mod,Biofilm kill mix,ROMK retest
CCC(NC(=O)NCc1ccc2c(c1)OCO2)(C(F)(F)F)C(F)(F)F,1.5*,/,0.086
CC(CNS(=O)(=O)c1ccccc1)(c1ccccc1)N1CCOCC1 (configuration not stated),/,10,/
CC(C)(C)c1ccc(C(=O)Nc2sc3c(c2C(=O)O)CCC3)cc1,0.23,13,0.074
CCN(CC)C(=O)c1ccc2c3c(cccc13)C(=O)N(CCc1ccc(OC)c(OC)c1)C2=O,/,12,/
O=C(NNC1CC(=O)N(c2ccccc2)C1=O)c1cccnc1 (configuration not stated),/,23,0.074
N#C/C(=C\c1ccc(O)cc1)C(=O)N1CCCC1,/,4,/
O=C(Nc1ccnc(-c2cccnc2)n1)c1cccs1,1.3,13,/
COc1ccc(NC(=S)NCCc2c(C)[nH]c3ccc(OC)cc23)cc1,-0.096,9,/
COc1ccc(OC)c(C2NC(=S)NC3=C2N2CCC3CC2)c1 (configuration not stated),3*,11,0.074
O=C(Cc1ccc(Cl)c(Cl)c1)Nc1ccc2[nH]c(=O)[nH]c2c1,-0.027,15,/
CCOCC(=O)Nc1ccccc1C(=O)O,/,29,/
CC1(C)Cc2c(C#N)c(N3CCN(C(=O)c4ccccc4Cl)CC3)nc(-c3ccco3)c2CS1,-1.8*,/,0.089
Nc1nnc(CC(=O)N/N=C/c2ccc(-c3ccc(F)cc3)o2)s1,/,26,/
CC(C)CN(Cc1cc(=O)oc2cc3c(cc12)CCCC3)CC(C)C,/,16,/
CCN1CCN(C(=O)c2ccc3c(c2)S(=O)(=O)c2ccccc2C3=O)CC1,1.5*,11,0.08

# High-throughput results as filed in PubChem.
